Source: ChEMBL document CHEMBL1138738, “Synthesis, in vitro pharmacology, structure-activity relationships, and pharmacokinetics of 3-alkoxy-2-amino-6-fluorobicyclo[3.1.0]hexane-2,6-dicarboxylic acid derivatives as potent and selective group II metabotropic glutamate receptor antagonists” (J Med Chem, 2004)

Key:
[1] = target: T1, Metabotropic glutamate receptor 2 (Rattus norvegicus, UniProt P31421); experiment: Binding affinity towards metabotropic glutamate receptor 2 of rat expressed in CHO cells was determined by using [3H]MGS-0008; format: cell-based
T1 sequence (P31421 whole entry): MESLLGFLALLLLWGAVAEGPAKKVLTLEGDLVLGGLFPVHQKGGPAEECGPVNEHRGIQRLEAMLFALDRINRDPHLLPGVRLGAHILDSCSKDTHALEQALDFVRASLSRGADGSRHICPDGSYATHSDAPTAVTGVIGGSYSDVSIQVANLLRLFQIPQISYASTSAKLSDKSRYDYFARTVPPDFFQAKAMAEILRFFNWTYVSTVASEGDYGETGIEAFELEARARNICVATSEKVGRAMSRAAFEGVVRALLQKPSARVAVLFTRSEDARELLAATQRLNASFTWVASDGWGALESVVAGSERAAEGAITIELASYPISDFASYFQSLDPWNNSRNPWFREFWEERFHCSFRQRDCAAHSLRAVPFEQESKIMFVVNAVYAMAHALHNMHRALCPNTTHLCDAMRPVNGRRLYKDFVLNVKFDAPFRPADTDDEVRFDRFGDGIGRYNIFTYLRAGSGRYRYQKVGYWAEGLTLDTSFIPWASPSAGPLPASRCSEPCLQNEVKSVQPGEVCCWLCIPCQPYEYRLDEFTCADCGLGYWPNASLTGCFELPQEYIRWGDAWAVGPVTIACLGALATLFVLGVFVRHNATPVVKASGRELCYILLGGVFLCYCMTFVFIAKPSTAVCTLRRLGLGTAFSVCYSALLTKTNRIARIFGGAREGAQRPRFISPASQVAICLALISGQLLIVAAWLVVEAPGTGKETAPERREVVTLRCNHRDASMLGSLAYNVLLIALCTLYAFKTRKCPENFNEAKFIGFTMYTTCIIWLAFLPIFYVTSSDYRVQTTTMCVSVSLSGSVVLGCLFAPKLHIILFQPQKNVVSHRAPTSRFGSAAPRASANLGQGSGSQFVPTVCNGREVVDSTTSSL

[2] = target: T1, Metabotropic glutamate receptor 2; experiment: Concentration required to inhibit metabotropic glutamate receptor 2 activity of rat expressed in CHO cells; format: cell-based
[3] = target: Metabotropic glutamate receptor 3 (Rattus norvegicus, UniProt P31422); experiment: Binding affinity towards metabotropic glutamate receptor 3 of rat expressed in CHO cells was determined by using [3H]MGS-0008; format: cell-based
Metabotropic glutamate receptor 3, sequence (P31422 whole entry): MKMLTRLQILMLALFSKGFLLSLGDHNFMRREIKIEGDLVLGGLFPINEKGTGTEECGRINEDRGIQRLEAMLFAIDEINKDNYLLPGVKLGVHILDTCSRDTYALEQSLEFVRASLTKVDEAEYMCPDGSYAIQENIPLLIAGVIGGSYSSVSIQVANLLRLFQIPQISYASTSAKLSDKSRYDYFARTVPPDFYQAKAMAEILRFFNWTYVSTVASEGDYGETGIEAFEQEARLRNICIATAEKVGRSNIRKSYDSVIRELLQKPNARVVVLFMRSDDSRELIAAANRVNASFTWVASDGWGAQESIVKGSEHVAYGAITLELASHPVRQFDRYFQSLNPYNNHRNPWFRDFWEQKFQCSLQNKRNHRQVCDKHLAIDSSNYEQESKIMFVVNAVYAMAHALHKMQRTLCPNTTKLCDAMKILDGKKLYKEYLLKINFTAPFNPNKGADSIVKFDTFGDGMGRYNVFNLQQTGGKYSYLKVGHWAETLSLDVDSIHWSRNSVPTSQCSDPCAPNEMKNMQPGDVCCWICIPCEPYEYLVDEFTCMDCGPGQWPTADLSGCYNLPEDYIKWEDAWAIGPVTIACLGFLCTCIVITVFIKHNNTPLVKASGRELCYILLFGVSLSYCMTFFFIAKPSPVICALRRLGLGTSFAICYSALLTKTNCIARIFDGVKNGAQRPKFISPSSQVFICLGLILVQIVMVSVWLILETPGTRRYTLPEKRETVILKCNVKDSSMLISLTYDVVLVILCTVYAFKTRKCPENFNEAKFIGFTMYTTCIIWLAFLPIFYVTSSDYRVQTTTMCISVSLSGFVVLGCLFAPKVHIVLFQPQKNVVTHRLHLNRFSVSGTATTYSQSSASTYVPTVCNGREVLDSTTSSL

[4] = Half-life in rat upon oral dose of 30 mg/kg; format: ADME, organism-based; set-up: dose 30 mg/kg, route oral; conditions: in vivo
Procedure, shortened: (§1)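 Fasted rats were dosed orally at 3, 10 or 30 mg/kg. Plasma concentration-time profiles were measured by LC/ESI-MS/MS. Cmax, Tmax, elimination half-life and AUCinf were derived per dose group and reported as mean ± deviation.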

[5] = target: T1, Metabotropic glutamate receptor 2; experiment: Effective concentration for agonistic activity towards metabotropic glutamate receptor 2 of rat expressed in CHO cells; format: functional, cell-based
[6] = Concentration of compound in brain of rat after 1 hr of oral dose 10 mg/kg; format: ADME, organism-based; set-up: dose 10 mg/kg, route oral
Procedure, shortened: (§2)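 Rats given a single peroral dose of 10 mg/kg. Plasma and cerebrum were sampled at 1, 3, 6 and 24 h. Concentrations were measured by LC/ESI-MS/MS using an internal standard. Detection limits were 1 ng/mL in plasma and 1.5 ng/g in brain. Tmax, Cmax, terminal half-life (lambda z) and predicted AUCinf were derived from the mean time-course levels.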

[7] = Concentration of compound in brain of rat after 3h of oral dose 10 mg/kg; format: ADME, organism-based; set-up: dose 10 mg/kg, route oral; procedure, shortened: as §2
[8] = Concentration of compound in brain of rat after 6 hr of oral dose 10 mg/kg; format: ADME, organism-based; set-up: dose 10 mg/kg, route oral; procedure, shortened: as §2
[9] = Peak plasma concentration in rats upon oral dose of 3 mg/kg; format: ADME, organism-based; set-up: dose 3 mg/kg, route oral; conditions: rat; procedure, shortened: as §1
[10] = Peak plasma concentration in rats upon oral dose of 10 mg/kg; format: ADME, organism-based; set-up: dose 10 mg/kg, route oral; conditions: rat; procedure, shortened: as §1
[11] = Peak plasma concentration in rats upon oral dose of 30 mg/kg; format: ADME, organism-based; set-up: dose 30 mg/kg, route oral; conditions: rat; procedure, shortened: as §1
[12] = Peak plasma concentration in rat brain upon oral dose of 10 mg/kg; format: ADME, organism-based; set-up: dose 10 mg/kg, route oral; procedure, shortened: as §2
[13] = Peak plasma concentration in rat plasma upon oral dose of 10 mg/kg; format: ADME, organism-based; set-up: dose 10 mg/kg, route oral; procedure, shortened: as §2
[14] = Half-life in rat brain upon oral dose of 10 mg/kg; format: ADME, organism-based; set-up: dose 10 mg/kg, route oral; procedure, shortened: as §2
[15] = Half-life in rat plasma upon oral dose of 10 mg/kg; format: ADME, organism-based; set-up: dose 10 mg/kg, route oral; procedure, shortened: as §2
[16] = Concentration of compound in brain of rat after 24 hr of oral dose 10 mg/kg; format: ADME, organism-based; set-up: dose 10 mg/kg, route oral; procedure, shortened: as §2
[17] = Concentration of compound in plasma of rat after 1 hr of oral dose 10 mg/kg; format: ADME, organism-based; set-up: dose 10 mg/kg, route oral; procedure, shortened: as §2
[18] = Concentration of compound in plasma of rat after 3h of oral dose 10 mg/kg; format: ADME, organism-based; set-up: dose 10 mg/kg, route oral; procedure, shortened: as §2
[19] = Concentration of compound in plasma of rat after 6 hr of oral dose 10 mg/kg; format: ADME, organism-based; set-up: dose 10 mg/kg, route oral; procedure, shortened: as §2
[20] = Concentration of compound in plasma of rat after 24 hr of oral dose 10 mg/kg; format: ADME, organism-based; set-up: dose 10 mg/kg, route oral; procedure, shortened: as §2
[21] = Maximum time required to achieve peak plasma concentration upon oral dose of 3 mg/kg to rats; format: ADME, organism-based; set-up: dose 3 mg/kg, route oral; conditions: rat; procedure, shortened: as §1
[22] = Maximum time required to achieve peak plasma concentration upon oral dose of 10 mg/kg to rats; format: ADME, organism-based; set-up: dose 10 mg/kg, route oral; conditions: rat; procedure, shortened: as §1
[23] = Maximum time required to achieve peak plasma concentration upon oral dose of 30 mg/kg to rats; format: ADME, organism-based; set-up: dose 30 mg/kg, route oral; conditions: rat; procedure, shortened: as §1
[24] = Maximum time required to achieve peak plasma concentration in rat brain upon oral dose of 10 mg/kg; format: ADME, organism-based; set-up: dose 10 mg/kg, route oral; procedure, shortened: as §2
[25] = Maximum time required to achieve peak plasma concentration in rat plasma upon oral dose of 10 mg/kg; format: ADME, organism-based; set-up: dose 10 mg/kg, route oral; procedure, shortened: as §2
[26] = Half-life in rat upon oral dose of 3 mg/kg; format: ADME, organism-based; set-up: dose 3 mg/kg, route oral; conditions: in vivo; procedure, shortened: as §1
[27] = Half-life in rat upon oral dose of 10 mg/kg; format: ADME, organism-based; set-up: dose 10 mg/kg, route oral; conditions: in vivo; procedure, shortened: as §1

N[C@]1(C(=O)O)[C@H]2[C@@H](C[C@H]1OCc1ccc(Cl)c(F)c1)[C@]2(F)C(=O)O
Ki [1]: 4.02 nM

CC[C@@H](O[C@@H]1C[C@@H]2[C@H]([C@]1(N)C(=O)O)[C@@]2(F)C(=O)O)c1ccc(Cl)c(Cl)c1
Ki [1]: 1.61 nM

N[C@]1(C(=O)O)[C@H]2[C@@H](C[C@H]1OCc1c(Cl)cccc1Cl)[C@]2(F)C(=O)O
Ki [1]: 4.3 nM

N[C@]1(C(=O)O)[C@H]2[C@@H](C[C@H]1OCc1ccccc1)[C@]2(F)C(=O)O
IC50 [2]: 131 nM
Ki [1]: 7.14 nM
Ki [3]: 15.9 nM

N[C@]1(C(=O)O)[C@H]2[C@@H](C[C@H]1OCc1cc(Cl)c(Cl)c(Cl)c1)[C@]2(F)C(=O)O
Ki [1]: 3.67 nM

N[C@]1(C(=O)O)[C@H]2[C@@H](C[C@H]1OCc1cc(Cl)ccc1Cl)[C@]2(F)C(=O)O
Ki [1]: 11.8 nM

Cc1cccc(CO[C@@H]2C[C@@H]3[C@H]([C@]2(N)C(=O)O)[C@@]3(F)C(=O)O)c1
Ki [1]: 4.53 nM

N[C@]1(C(=O)O)[C@H]2[C@@H](C[C@H]1OCc1ccc(F)c(F)c1)[C@]2(F)C(=O)O
half-life [4]: 3.62 h
EC50 [5]: > 100000 nM
IC50 [2]: 40.8 nM
concentration at 1 h [6]: 3.06 ng/mL
concentration at 3 h [7]: 3.11 ng/mL
concentration at 6 h [8]: 2.4 ng/mL
Cmax [9]: 82.3 ng/mL
Cmax [10]: 297 ng/mL
Cmax [11]: 635 ng/mL
Cmax [12]: 3.11 ng/mL
Cmax [13]: 213 ng/mL
half-life [14]: 19.5 h
half-life [15]: 2.8 h
concentration at 24 h [16]: 1.39 ng/mL
concentration at 1 h [17]: 213 ng/mL
concentration at 3 h [18]: 179 ng/mL
concentration at 6 h [19]: 41.1 ng/mL
concentration at 24 h [20]: 0.8 ng/mL
Ki [1]: 2.27 nM
Ki [3]: 3 nM
Tmax [21]: 1.3 h
Tmax [22]: 1.7 h
Tmax [23]: 1.2 h
Tmax [24]: 3 h
Tmax [25]: 1 h
half-life [26]: 3.47 h
half-life [27]: 1.78 h

N[C@]1(C(=O)O)[C@H]2[C@@H](C[C@H]1OCc1cccc(C(=O)O)c1)[C@]2(F)C(=O)O
Ki [1]: 1.06 nM

N[C@]1(C(=O)O)[C@H]2[C@@H](C[C@H]1OCc1cccc(Br)c1)[C@]2(F)C(=O)O
Ki [1]: 4.71 nM

N[C@]1(C(=O)O)[C@H]2[C@@H](C[C@H]1OCc1cccc(Cl)c1Cl)[C@]2(F)C(=O)O
Ki [1]: 4.35 nM

N[C@]1(C(=O)O)[C@H]2[C@@H](C[C@H]1OCc1cccc(C(F)(F)F)c1)[C@]2(F)C(=O)O
Ki [1]: 5.72 nM

N[C@]1(C(=O)O)[C@H]2[C@@H](C[C@H]1OCc1ccc3ccccc3c1)[C@]2(F)C(=O)O
half-life [4]: 2.93 h
IC50 [2]: 22.7 nM
concentration at 1 h [6]: 1.42 ng/mL
concentration at 3 h [7]: 3.64 ng/mL
concentration at 6 h [8]: 8.72 ng/mL
Cmax [9]: 65.9 ng/mL
Cmax [10]: 374 ng/mL
Cmax [11]: 965 ng/mL
Cmax [12]: 8.72 ng/mL
Cmax [13]: 252 ng/mL
half-life [14]: 7.1 h
half-life [15]: 2.9 h
concentration at 24 h [16]: 0.25 ng/mL
concentration at 1 h [17]: 121 ng/mL
concentration at 3 h [18]: 252 ng/mL
concentration at 6 h [19]: 210 ng/mL
concentration at 24 h [20]: 2.2 ng/mL
Ki [3]: 5.43 nM
Tmax [21]: 4 h
Tmax [22]: 2.7 h
Tmax [23]: 2.7 h
Tmax [24]: 6 h
Tmax [25]: 3 h
half-life [26]: 3.66 h
half-life [27]: 2.74 h

N[C@@]1(C(=O)O)[C@@H](OCc2ccc(Cl)c(Cl)c2)C[C@@H]2[C@H]1[C@@]2(F)C(=O)O
Ki [1]: 17.1 nM

CCC[C@H](O[C@@H]1C[C@@H]2[C@H]([C@]1(N)C(=O)O)[C@@]2(F)C(=O)O)c1ccc(Cl)c(Cl)c1
Ki [1]: 3.05 nM
